Experimental data published in ChEMBL document CHEMBL1137735, “Novel 4H-1,3,4-oxadiazin-5(6H)-ones with hydrophobic and long alkyl chains: design, synthesis, and bioactive diversity on inhibition of monoamine oxidase, chitin biosynthesis and tumor cell” (Eur J Med Chem, 2009).
Active and inactive are the calls of the source. The rule behind the calls is not given here.

Legend:
Rattus norvegicus [1] = organism: Rattus norvegicus; assay: Inhibition of rat brain mitochondrial MAO at 0.08 mmol/L by kynuramine fluorimetric assay
Rattus norvegicus [2] = organism: Rattus norvegicus; assay: Inhibition of rat brain mitochondrial MAO at 0.8 mmol/L by kynuramine fluorimetric assay
[3] = Inhibition of rat brain mitochondrial MAO by kynuramine fluorimetric assay
Saccharomyces cerevisiae [4] = assay: Inhibition of chitin synthase-mediated chitin synthesis in yeast at 250 uM by high throughput assay
In short: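 Yeast Saccharomyces cerevisiae cell extracts used as chitin synthase source in a modified non-radioactive chitin synthase assay; compounds screened at a single fixed level.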

Rattus norvegicus [5] = organism: Rattus norvegicus; assay: Inhibition of rat brain mitochondrial MAO at 0.008 mmol/L by kynuramine fluorimetric assay
A549 = assay: Cytotoxicity against human A549 cells by SRB assay; assay type: functional, cell-based
In short: (§1)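 Growth inhibition of human lung A-549 and prostate PC-3 cancer cell lines, read out by sulforhodamine B dye staining; IC50 taken as the concentration giving 50% inhibition.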

Rattus norvegicus [6] = organism: Rattus norvegicus; assay: Inhibition of rat brain mitochondrial MAO at 0.01 mmol/L by kynuramine fluorimetric assay
Rattus norvegicus [7] = organism: Rattus norvegicus; assay: Inhibition of rat brain mitochondrial MAO at 0.1 mmol/L by kynuramine fluorimetric assay
Rattus norvegicus [8] = organism: Rattus norvegicus; assay: Inhibition of rat brain mitochondrial MAO at 1 mmol/L by kynuramine fluorimetric assay
Saccharomyces cerevisiae [9] = assay: Inhibition of chitin synthase-mediated chitin synthesis in yeast by high throughput assay
In short: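 Enzyme source is Saccharomyces cerevisiae cell extract, run in a modified non-radioactive chitin synthase assay; five serial dilutions per compound tested to follow concentration dependence.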

PC-3 = assay: Cytotoxicity against human PC3 cells by SRB assay; assay type: functional, cell-based; in short: as §1

Row | Compound | IC50 [3] | inhibition (Saccharomyces cerevisiae [4]) | inhibition (Rattus norvegicus [6]) | inhibition (Rattus norvegicus [7]) | inhibition (Rattus norvegicus [8]) | other results
1 | CCCCC(CCCC)N1N=C(c2ccc(Cl)cc2)OCC1=O | 420 µM | Active | – | – | – | inhibition (Rattus norvegicus [1]): 28.2%; inhibition (Rattus norvegicus [2]): 58.8%; inhibition (Rattus norvegicus [5]): 11.2%; IC50 (A549): 24.8 µM
2 | CCCCC(CCCC)N1N=C(c2ccc3c(c2)OCO3)OCC1=O | – | Active | – | – | – | –
3 | CCCCC(CCCC)N1N=C(c2cc(C)cc(C)c2)OCC1=O | – | Active | – | – | – | –
4 | CCCCC(CCCC)NNC(=O)c1ccc2ccccc2c1 | – | – | 0% | 8.47% | 33.1% | –
5 | CCCCC(CCCC)NNC(=O)c1ccc(Cl)cc1Cl | – | – | 9.33% | 3.52% | 10.5% | –
6 | CCCCC(CCCC)NNC(=O)c1cccnc1OCC | – | – | 0% | 6.09% | 21.7% | –
7 | CCCCC(CCCC)NNC(=O)c1ccc(Cl)cc1 | 2610 µM | – | 7.52% | 2.71% | 28.6% | –
8 | CCCCC(CCCC)N1N=C(c2ccc(CC)cc2)OCC1=O | – | Active | – | – | – | –
9 | CCCCC(CCCC)NNC(=O)c1cc(OC)c(OC)c(OC)c1 | 2300 µM | – | 4.67% | 8.16% | 35.5% | –
10 | CCc1ccc(C(=O)NNCCC#N)cc1 | 240 µM | – | 2.8% | 37% | 71.2% | –
11 | N#CCCN1N=C(c2ccccc2)OCC1=O | – | – | – | – | – | Activity (Saccharomyces cerevisiae [4]): Active
12 | C[C@@H]([C@H](N)C(=O)N[C@H](C(=O)O)[C@H]1O[C@@H](n2ccc(=O)[nH]c2=O)[C@H](O)[C@@H]1O)[C@H](O)c1ccc(O)cn1 | – | – | – | – | – | inhibition (Saccharomyces cerevisiae [9]): Dose-dependent effect
13 | CCc1ccc(C2=NN(CCC#N)C(=O)CO2)cc1 | 430 µM | Active | – | – | – | IC50 (PC-3): > 100 µM; inhibition (Rattus norvegicus [1]): 25.5%; inhibition (Rattus norvegicus [2]): 59.7%; inhibition (Rattus norvegicus [5]): 9.73%; IC50 (A549): > 100 µM
14 | CCCCC(CCCC)N1N=C(c2cccnc2OCC)OCC1=O | – | 98% | – | – | – | inhibition (Saccharomyces cerevisiae [9]): Dose-dependent effect
15 | CCCCC(CCCC)N1N=C(c2ccc(Cl)cc2Cl)OCC1=O | – | Active | – | – | – | –
16 | CCCCC(CCCC)N1N=C(c2ccc3ccccc3c2)OCC1=O | 600 µM | Active | – | – | – | IC50 (PC-3): 42.5 µM; inhibition (Rattus norvegicus [1]): 20.3%; inhibition (Rattus norvegicus [2]): 54.6%; inhibition (Rattus norvegicus [5]): 12.8%; IC50 (A549): > 100 µM
17 | CCCCC(CCCC)NNC(=O)c1ccc2c(c1)OCO2 | – | – | 0% | 13.8% | 62.8% | –
18 | CCCCC(CCCC)NNC(=O)c1ccccc1Cl | – | – | 6.4% | 5.13% | 14.2% | –
19 | O=C(NC(=O)c1c(F)cccc1F)Nc1ccc(Cl)cc1 | – | inactive | – | – | – | –
20 | CCCCOC(=O)CCN1N=C(c2cccc(C)c2)OCC1=O | – | 95% | – | – | – | inhibition (Saccharomyces cerevisiae [9]): Dose-dependent effect
21 | CCCCC(CCCC)N1N=C(c2cc(OC)c(OC)c(OC)c2)OCC1=O | 410 µM | Active | – | – | – | IC50 (PC-3): 14.4 µM; inhibition (Rattus norvegicus [1]): 23.5%; inhibition (Rattus norvegicus [2]): 61.4%; inhibition (Rattus norvegicus [5]): 14%; IC50 (A549): 9.91 µM
